Six compounds from ChEMBL document CHEMBL4052793, “Synthesis and Biological Evaluation of Paclitaxel and Camptothecin Prodrugs on the Basis of 2-Nitroimidazole” (ACS Med Chem Lett, 2017) can be followed below.

The nature of data set [1]: Drug level in Pd/C using 1 mg 3C-SN38 assessed as compound formation in presence of H2 after 2 hrs by LC/MS method. An outline of the steps:
(§1)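 Chemical reduction over Pd/C under H2 in THF at 37 °C. Products were analysed to follow release of the parent drug.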

Data set [2] has as its system NCI-H460. As to the kind of experiment: Cytotoxicity against human NCI-H460 cells assessed as growth reduction under hypoxic condition after 72 hrs by MTT assay. The class given is functional, cell-based. As to conditions: NCI-H460, 72 h. A digest of the protocol: (§2)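 H460 lung and HT29 colon carcinoma cells exposed to a range of compound concentrations for 72 h, either in air (normoxic) or under hypoxia (94% N2, 5% CO2, 1% O2). Viability/proliferation read by MTT; IC50 for proliferation inhibition.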
A general note: Tetrazolium assays rely on reduction of a dye to a coloured formazan, in cell work by metabolically active cells.

Data set [3] relates to HT-29. As to the kind of experiment: Cytotoxicity against human HT-29 cells assessed as growth reduction under normoxic condition after 72 hrs by MTT assay. The class given is functional, cell-based. The note with it: HT-29, 72 h. A digest of the protocol:
as §2

For data set [4], the system named is HT-29. As to the kind of experiment: Cytotoxicity against human HT-29 cells assessed as growth reduction under hypoxic condition after 72 hrs by MTT assay. Format: functional, cell-based. The note with it: HT-29, 72 h. A digest of the protocol: as §2
Data set [5] in a line: Selectivity ratio, IC50 for human H460 cells under normoxic condition to IC50 for human H460 cells under hypoxic condition. The class given is functional.
In data set [6] the test system is HT-29. As to the kind of experiment: Selectivity ratio, IC50 for human HT-29 cells under normoxic condition to IC50 for human HT29 cells under hypoxic condition. Format: functional.
Data set [7] in a line: Half life in ABS buffer at 10 uM at pH 5.0 by HPLC method. Format: physicochemical.
The nature of data set [8]: Half life in PBS buffer at 10 uM at pH 6.5 by HPLC method. The class given is physicochemical.
Data set [9] in a line: Half life in PBS buffer at 10 uM at pH 7.4 by HPLC method. Format: physicochemical.
A short description of data set [10]: Drug degradation in human plasma assessed as compound half life at 10 uM by HPLC method. Format: ADME, cell-free. A digest of the protocol:
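Incubated in human plasma in vitro; remaining prodrug followed by HPLC over time and half-life derived.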

A short description of data set [11]: Prodrug conversion in Pd/C assessed as SN38 formation at 1 mg after 2 hrs in presence of H2 by LC/MS method. A digest of the protocol: as §1
Data set [12] can be described thus: Prodrug conversion in Pd/C assessed as 2-aminoimidazole intermediate of 3C-SN38 formation at 1 mg after 2 hrs in presence of H2 by LC/MS method. A digest of the protocol: as §1
Data set [13] is described as follows: Prodrug conversion assessed as Escherichia coli nitroreductase mediated SN38 reduction by measuring half life at 10 uM in presence of NADPH by HPLC method. The note with it: isolated protein. Format: ADME. A digest of the protocol: (§3)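 Prodrugs at 10 μM (1% DMSO) in PBS pH 7.4 incubated at 37 °C with E. coli nitroreductase (50 μg/mL) and NADPH (1 μmol/mL) for up to 1 h. Prodrug loss and active drug release tracked by HPLC.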

Data set [14] has as its system NCI-H460. As to the kind of experiment: Cytotoxicity against human NCI-H460 cells assessed as growth reduction under normoxic condition after 72 hrs by MTT assay. Format: functional, cell-based. As to conditions: NCI-H460, 72 h. A digest of the protocol:
as §2

The species named for a further data set is Mus musculus. As to the kind of experiment: Drug degradation in mouse plasma assessed as compound half life at 10 uM by HPLC method.
Data set [15] is described as follows: Prodrug conversion in Pd/C assessed as PTX formation at 1 mg after 2 hrs in presence of H2 by LC/MS method. An outline of the steps: as §1
Data set [16] can be described thus: Prodrug conversion in Pd/C assessed as 2-aminoimidazole intermediate of 2C-PTX formation at 1 mg after 2 hrs in presence of H2 by LC/MS method. A digest of the protocol: as §1
Data set [17] can be described thus: Prodrug conversion assessed as Escherichia coli nitroreductase mediated 2-aminoimidazole intermediate of 2C-PTX formation at 10 uM after 1 hr in presence of NADPH by HPLC method. Format: ADME. As to conditions: isolated protein. A digest of the protocol: as §3
A short description of data set [18]: Drug level in Pd/C treated with 3C-PTX at 1 mg in presence of H2 after 2 hrs by LC/MS method. A digest of the protocol:
as §1

Data set [19] is described as follows: Drug level in Pd/C treated with 2C-PTX at 1 mg in presence of H2 after 2 hrs by LC/MS method. An outline of the steps:
as §1

A short description of data set [20]: Prodrug conversion in Pd/C assessed as 2-aminoimidazole intermediate of 3C-PTX formation at 1 mg after 2 hrs in presence of H2 by LC/MS method. An outline of the steps: as §1

Structures are written as SMILES.

With `CCc1c2c(nc3ccc(O)cc13)-c1cc3c(c(=O)n1C2)COC(=O)[C@]3(O)CC` [7-ETHYL-10-HYDROXYCAMPTOTHECIN], in data set [1], the Drug metabolism entry is listed as “Metabolite detected”. The results for the IC50 in the data set on NCI-H460 [2], in the data set on HT-29 [3] and in the data set on HT-29 [4] were 47 nM, 96 nM and 119 nM, respectively. For the same compound, the entries for the “Ratio IC50” value (in data set [5]; in the data set on HT-29 [6]) were 1.06 and 0.82, respectively.

Consider `CCc1c2c(nc3ccc(O)cc13)-c1cc3c(c(=O)n1C2)COC(=O)[C@@]3(CC)OC(=O)OCCCn1ccnc1[N+](=O)[O-]`, for which the half-life at 10 µM was 2400 min in data set [7]; greater than 2880 min in data set [8]; greater than 2880 min in data set [9]; 120 min in data set [10]; 37 min in the data set filed under Mus musculus. For the same compound, the Drug metabolism entry in data set [11] and in [12] was “Metabolite detected” each time. In addition, the t1/2 result in [13] is recorded as “<= 10 min”. The half-inhibitory concentration (IC50) in the data set on NCI-H460 [14] is 201 nM; in the data set on NCI-H460 [2], 99 nM; in the data set with HT-29 [3], greater than 10000 nM; in the data set on HT-29 [4] it was 6020 nM. For the same compound, the “Ratio IC50” value in data set [5] is on record as 2.03; with HT-29 [6], greater than 1.67.

With `CC(=O)O[C@H]1C(=O)[C@@]2(C)[C@H]([C@H](OC(=O)c3ccccc3)[C@]3(O)C[C@H](OC(=O)[C@H](OC(=O)OCCn4ccnc4[N+](=O)[O-])[C@@H](NC(=O)c4ccccc4)c4ccccc4)C(C)=C1C3(C)C)[C@]1(OC(C)=O)CO[C@@H]1C[C@@H]2O`, the half-life at 10 µM is 2880 min in data set [7]; 1440 min in [8]; 1680 min in data set [9]; 120 min in [10]; 20 min in the data set filed under Mus musculus. Moreover, the Drug metabolism result in [15] was “Metabolite detected”; in data set [16], “Metabolite detected”; in [17], “Metabolite_Notdetected”. In addition, the t1/2 result in data set [13] is given as “<= 10 min”. The IC50 with NCI-H460 [14] was determined as 9 nM; with NCI-H460 [2], 6 nM; in the data set on HT-29 [3], 140 nM; with HT-29 [4], 45 nM. Besides, the “Ratio IC50” value in data set [5] is 1.5; in the data set on HT-29 [6], 3.11.

With `CCc1c2c(nc3ccc(O)cc13)-c1cc3c(c(=O)n1C2)COC(=O)[C@@]3(CC)OC(=O)OCCn1ccnc1[N+](=O)[O-]`, the half-life at 10 µM in data set [7] was greater than 2880 min; in data set [8], 2460 min; in data set [9], greater than 2880 min; in [10], 360 min; in the data set listed under Mus musculus it was 47 min. Moreover, the t1/2 in data set [13] was 30 min. Also, the IC50 with NCI-H460 [14] is 91 nM; in the data set with NCI-H460 [2] it was 63 nM; with HT-29 [3] it was greater than 10000 nM; with HT-29 [4] it was 9560 nM. Moreover, the entries for the “Ratio IC50” value (in data set [5]; in the data set with HT-29 [6]) were 1.44 and greater than 1.05, respectively.

For the compound `CC(=O)O[C@H]1C(=O)[C@@]2(C)[C@H]([C@H](OC(=O)c3ccccc3)[C@]3(O)C[C@H](OC(=O)[C@H](O)[C@@H](NC(=O)c4ccccc4)c4ccccc4)C(C)=C1C3(C)C)[C@]1(OC(C)=O)CO[C@@H]1C[C@@H]2O` [PACLITAXEL], the Drug metabolism result in [18] and in [19] was “Metabolite detected” in each case. For the same compound, the values for the IC50 in the data set on HT-29 [3] and in the data set with HT-29 [4] were 14 nM and 15 nM, respectively.

`CC(=O)O[C@H]1C(=O)[C@@]2(C)[C@H]([C@H](OC(=O)c3ccccc3)[C@]3(O)C[C@H](OC(=O)[C@H](OC(=O)OCCCn4ccnc4[N+](=O)[O-])[C@@H](NC(=O)c4ccccc4)c4ccccc4)C(C)=C1C3(C)C)[C@]1(OC(C)=O)CO[C@@H]1C[C@@H]2O`: the half-life at 10 µM in [7] was greater than 2880 min; in data set [8], 1440 min; in data set [9], 2160 min; in [10], 360 min; in the data set filed under Mus musculus it was 55 min. Also, the Drug metabolism result in data set [15] and in [20] was “Metabolite detected” throughout. Moreover, the t1/2 entry in data set [13] is recorded as “<= 10 min”. In addition, the IC50 was 21 nM with NCI-H460 [14], 18 nM with NCI-H460 [2], 290 nM in the data set on HT-29 [3] and 159 nM with HT-29 [4]. For the same compound, the results for the “Ratio IC50” value (in data set [5]; in the data set with HT-29 [6]) were 1.17 and 1.82, respectively.

For orientation: IC50 means the concentration that inhibits the measured activity by half. A word on the half-life: it is the time needed for the level to fall by half in the phase considered.
